Each block holds one molecule with its values, some of them ahead of it.
How the values were obtained:
[1] = Prodrug conversion in simulated gastric fluid assessed as half life; format: ADME; conditions: simulated gi fluid
Method in brief: (§1)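 Incubations used 2 µM compound at 37 °C in either SGF (0.2% NaCl/HCl, pH 1.2, pepsin 3.2 mg/mL) or SIF (KH2PO4/NaOH, pH 7.5, pancreatin 10 mg/mL). Samples were quenched 1:2 with acetonitrile/methanol 1:1 and analysed by HPLC. t1/2 = 0.693/first-order disappearance rate.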

Liver microsome [2] = test: Prodrug conversion in rat liver microsomes assessed as half life
Rattus norvegicus [3] = test: AUC in rat plasma assessed as (E)-3-(4-(1-(2-(5-chloropyrimidin-2-yl)-3-cyclopentyl-1-methyl-1H-indole-6-carboxamido)cyclobutanecarboxamido)-2-ethoxyphenyl)acrylic acid at 10 mg/kg, po using 10.6% PEG400, 5.4% Cremophor EL, 2.6% Labrasol, 1.4% Capmul MCM in water (80%) vehicle; format: ADME, organism-based; design: dose 10 mg/kg, route oral; conditions: in vivo
Method in brief: (§2)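 Fasted rats were given a single 10 mg/kg oral dose, with n = 3 per dose and route. Plasma was extracted by solid-phase extraction. Analysis used HPLC with diode-array UV (200–400 nm, peak height at best S/N) or LC/MS. Calibration standards were made in blank plasma, with LOQ 7–14 ng/mL. Parameters came from noncompartmental analysis.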

Rattus norvegicus [4] = test: Cmax in rat plasma assessed as (E)-3-(4-(1-(2-(5-chloropyrimidin-2-yl)-3-cyclopentyl-1-methyl-1H-indole-6-carboxamido)cyclobutanecarboxamido)-2-ethoxyphenyl)acrylic acid at 10 mg/kg, po using 10.6% PEG400, 5.4% Cremophor EL, 2.6% Labrasol, 1.4% Capmul MCM in water (80%) vehicle; format: ADME, organism-based; design: dose 10 mg/kg, route oral; conditions: in vivo; method in brief: as §2
[5] = Prodrug solubility in capmul; format: ADME
Liver microsome [6] = test: Prodrug conversion in human liver microsomes assessed as half life
[7] = Cmax in rat plasma at 10 mg/kg, po using 10.6% PEG400, 5.4% Cremophor EL, 2.6% Labrasol, 1.4% Capmul MCM in water (80%) vehicle; format: ADME, organism-based; design: dose 10 mg/kg, route oral; conditions: plasma; method in brief: as §2
[8] = Prodrug solubility in solutol; format: ADME
[9] = Prodrug solubility in Labrasol; format: ADME
[10] = AUC in rat plasma at 10 mg/kg, po using 10.6% PEG400, 5.4% Cremophor EL, 2.6% Labrasol, 1.4% Capmul MCM in water (80%) vehicle; format: ADME, organism-based; design: dose 10 mg/kg, route oral; conditions: plasma; method in brief: as §2
Plasma [11] = test: Prodrug conversion in rat plasma assessed as half life; format: ADME, cell-free
Method in brief: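 Rat plasma (from centrifuged whole blood) was incubated with 2 µM compound at 37 °C. Samples were quenched 1:3 with acetonitrile/methanol 1:1, centrifuged and analysed by HPLC-PDA. Half-life was taken as 0.693/first-order rate of loss of the starting compound.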

Plasma [12] = test: Prodrug conversion in human plasma assessed as half life
Intestine = test: Prodrug conversion in rat intestinal microsomes assessed as half life
[13] = Prodrug conversion in simulated intestinal fluid assessed as half life; format: ADME; conditions: simulated gi fluid; method in brief: as §1
[14] = Prodrug conversion in human intestinal microsomes assessed as half life

t1/2 [1]: 0.467 h
SMILES: CCOc1cc(NC(=O)C2(NC(=O)c3ccc4c(C5CCCC5)c(-c5ncc(Cl)cn5)n(C)c4c3)CCC2)ccc1/C=C/C(=O)N[C@@H](CCCNC(=N)N)C(N)=O

t1/2 (Liver microsome [2]): 0.783 h
AUC (Rattus norvegicus [3]): 25.6 µM·h
Cmax (Rattus norvegicus [4]): 6100 nM
solubility [5]: < 100 mg/mL
t1/2 (Liver microsome [6]): 0.683 h
Cmax [7]: 40 nM
solubility [8]: < 100 mg/mL
solubility [9]: < 100 mg/mL
AUC [10]: 0.06 µM·h
SMILES: CCOc1cc(NC(=O)C2(NC(=O)c3ccc4c(C5CCCC5)c(-c5ncc(Cl)cn5)n(C)c4c3)CCC2)ccc1/C=C/C(=O)OCCNN1CCCC1

t1/2 (Liver microsome [2]): 1.17 h
t1/2 (Liver microsome [6]): 3.1 h
SMILES: CCOc1cc(NC(=O)C2(NC(=O)c3ccc4c(C5CCCC5)c(-c5ncc(Cl)cn5)n(C)c4c3)CCC2)ccc1/C=C/C(=O)OCC(=O)O

t1/2 (Liver microsome [2]): 15.8 h
t1/2 (Liver microsome [6]): 5.98 h
SMILES: CCCCOC(=O)COC(=O)/C=C/c1ccc(NC(=O)C2(NC(=O)c3ccc4c(C5CCCC5)c(-c5ncc(Cl)cn5)n(C)c4c3)CCC2)cc1OCC

t1/2 (Liver microsome [2]): 2.25 h
t1/2 (Liver microsome [6]): 1.3 h
SMILES: CCOc1cc(NC(=O)C2(NC(=O)c3ccc4c(C5CCCC5)c(-c5ncc(Cl)cn5)n(C)c4c3)CCC2)ccc1/C=C/C(=O)N(C)CCO

t1/2 (Liver microsome [2]): 2.45 h
t1/2 (Liver microsome [6]): 1.6 h
SMILES: CCOC(=O)COC(=O)/C=C/c1ccc(NC(=O)C2(NC(=O)c3ccc4c(C5CCCC5)c(-c5ncc(Cl)cn5)n(C)c4c3)CCC2)cc1OCC

t1/2 (Liver microsome [2]): 2.08 h
t1/2 (Liver microsome [6]): 2.1 h
SMILES: CCOc1cc(NC(=O)C2(NC(=O)c3ccc4c(C5CCCC5)c(-c5ncc(Cl)cn5)n(C)c4c3)CCC2)ccc1/C=C/C(=O)OCC(=O)OC

t1/2 (Plasma [11]): 15.2 h
t1/2 (Liver microsome [2]): 0.35 h
t1/2 (Plasma [12]): > 5 h
t1/2 (Liver microsome [6]): > 5 h
t1/2 [1]: 2.23 h
t1/2 (Intestine): > 5 h
t1/2 [13]: > 5 h
t1/2 [14]: > 5 h
SMILES: CCCOC(=O)/C=C/c1ccc(NC(=O)C2(NC(=O)c3ccc4c(C5CCCC5)c(-c5ncc(Cl)cn5)n(C)c4c3)CCC2)cc1OCC

t1/2 (Liver microsome [2]): 7.92 h
t1/2 (Liver microsome [6]): 5.57 h
SMILES: CCOc1cc(NC(=O)C2(NC(=O)c3ccc4c(C5CCCC5)c(-c5ncc(Cl)cn5)n(C)c4c3)CCC2)ccc1/C=C/C(=O)OC(=O)C[C@H](O)C(=O)O

t1/2 (Plasma [11]): 6.6 h
t1/2 (Liver microsome [2]): 2.2 h
t1/2 (Plasma [12]): > 5 h
t1/2 (Liver microsome [6]): 26.15 h
t1/2 [1]: 3.03 h
t1/2 (Intestine): > 5 h
t1/2 [13]: 1.63 h
t1/2 [14]: > 5 h
SMILES: CCOc1cc(NC(=O)C2(NC(=O)c3ccc4c(C5CCCC5)c(-c5ncc(Cl)cn5)n(C)c4c3)CCC2)ccc1/C=C/C(=O)OCC(=O)OCc1ccccc1

t1/2 (Plasma [11]): 2.23 h
t1/2 (Liver microsome [2]): 2.17 h
t1/2 (Plasma [12]): > 5 h
t1/2 (Liver microsome [6]): > 5 h
t1/2 [1]: 1.83 h
t1/2 (Intestine): > 5 h
t1/2 [13]: > 5 h
t1/2 [14]: > 5 h
SMILES: CCOc1cc(NC(=O)C2(NC(=O)c3ccc4c(C5CCCC5)c(-c5ncc(Cl)cn5)n(C)c4c3)CCC2)ccc1/C=C/C(=O)OCc1ccccc1

t1/2 (Liver microsome [2]): 5.6 h
AUC (Rattus norvegicus [3]): 19.6 µM·h
Cmax (Rattus norvegicus [4]): 1700 nM
t1/2 (Liver microsome [6]): 4.12 h
Cmax [7]: 40 nM
t1/2 [1]: < 0.033 h
AUC [10]: 0.3 µM·h
SMILES: CCOc1cc(NC(=O)C2(NC(=O)c3ccc4c(C5CCCC5)c(-c5ncc(Cl)cn5)n(C)c4c3)CCC2)ccc1/C=C/C(=O)OCOC(=O)C(C)(C)C

t1/2 (Liver microsome [2]): 1.07 h
AUC (Rattus norvegicus [3]): 23.1 µM·h
Cmax (Rattus norvegicus [4]): 4600 nM
solubility [5]: < 60 mg/mL
t1/2 (Liver microsome [6]): 0.85 h
Cmax [7]: 30 nM
solubility [8]: < 100 mg/mL
solubility [9]: < 30 mg/mL
AUC [10]: 0.1 µM·h
SMILES: CCOc1cc(NC(=O)C2(NC(=O)c3ccc4c(C5CCCC5)c(-c5ncc(Cl)cn5)n(C)c4c3)CCC2)ccc1/C=C/C(=O)OCCOCCOC

t1/2 (Liver microsome [2]): 16.5 h
t1/2 (Liver microsome [6]): > 5 h
SMILES: CCOc1cc(NC(=O)C2(NC(=O)c3ccc4c(C5CCCC5)c(-c5ncc(Cl)cn5)n(C)c4c3)CCC2)ccc1/C=C/C(=O)OCCOc1ccccc1

Source: ChEMBL document CHEMBL3352534, “A prodrug strategy for the oral delivery of a poorly soluble HCV NS5B thumb pocket 1 polymerase inhibitor using self-emulsifying drug delivery systems (SEDDS)” (Bioorg Med Chem Lett, 2015)
